Reference: PMC3902942 (Nucleic Acids Research, 2013)

Legend:
[1] = tested on: PU.1-λB complex (PU.1 ETS domain on immobilized λB site hairpin); assay: Biosensor-SPR PU.1-DNA complex inhibition; assay type: binding, murine
In short: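 Murine PU.1 ETS domain (residues 167–272), expressed in E. coli, on a Biacore T200 biosensor. 5′-Biotinylated λB-site hairpin DNA immobilised on CM4 chips. Protein injected at constant 100 nM to saturate DNA sites, with graded compound concentrations added to the protein solution. Loss of protein signal plotted against compound concentration. Transition midpoint taken as IC50.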

[2] = biological target: λB site DNA hairpin duplex; assay: Biosensor-SPR direct binding of compounds to immobilized λB site DNA hairpin; conditions: read-out: KD for the λB site

Compound	IC50 ([1]; read-out: IC50 of PU.1 binding inhibition) [nM]	Kd [2] [nM]	Inhibition of PU.1 binding (in words) [1]
N=C(N)c1ccc(-c2ccc(-c3ccc(C(=N)N)cc3)[se]2)cc1 [DB1213]	~1500	–	–
N=C(N)c1ccc(-c2ccc(-c3ccc(C(=N)N)cc3)o2)cc1 [DB75, furamidine]	–	530	does not inhibit PU.1 binding
